Several values for one entry are separate records, joined by “and”; a condition that tells them apart may be missing. Equal entries are not always repeated. Where two headings read alike, the source gives them in different places.
Tests used:
[1] = test system: Akt pS473 in LNCaP/shPIK3CB#3 cells; experiment: Western blot of Akt pS473; type: cell-based; settings: LNCaP/shPIK3CB#3, 5 μM, 4 h
Akt pS473 in LNCaP cells = experiment: Western blot of Akt pS473; type: cell-based; settings: 5 μM, 4 h
p110β [2] = molecular target: T1, p110β (Homo sapiens, UniProt P42338); experiment: whole cell CETSA; type: cell-based; settings: whole cell (in vivo), PC-3
T1 sequence (P42338 whole entry): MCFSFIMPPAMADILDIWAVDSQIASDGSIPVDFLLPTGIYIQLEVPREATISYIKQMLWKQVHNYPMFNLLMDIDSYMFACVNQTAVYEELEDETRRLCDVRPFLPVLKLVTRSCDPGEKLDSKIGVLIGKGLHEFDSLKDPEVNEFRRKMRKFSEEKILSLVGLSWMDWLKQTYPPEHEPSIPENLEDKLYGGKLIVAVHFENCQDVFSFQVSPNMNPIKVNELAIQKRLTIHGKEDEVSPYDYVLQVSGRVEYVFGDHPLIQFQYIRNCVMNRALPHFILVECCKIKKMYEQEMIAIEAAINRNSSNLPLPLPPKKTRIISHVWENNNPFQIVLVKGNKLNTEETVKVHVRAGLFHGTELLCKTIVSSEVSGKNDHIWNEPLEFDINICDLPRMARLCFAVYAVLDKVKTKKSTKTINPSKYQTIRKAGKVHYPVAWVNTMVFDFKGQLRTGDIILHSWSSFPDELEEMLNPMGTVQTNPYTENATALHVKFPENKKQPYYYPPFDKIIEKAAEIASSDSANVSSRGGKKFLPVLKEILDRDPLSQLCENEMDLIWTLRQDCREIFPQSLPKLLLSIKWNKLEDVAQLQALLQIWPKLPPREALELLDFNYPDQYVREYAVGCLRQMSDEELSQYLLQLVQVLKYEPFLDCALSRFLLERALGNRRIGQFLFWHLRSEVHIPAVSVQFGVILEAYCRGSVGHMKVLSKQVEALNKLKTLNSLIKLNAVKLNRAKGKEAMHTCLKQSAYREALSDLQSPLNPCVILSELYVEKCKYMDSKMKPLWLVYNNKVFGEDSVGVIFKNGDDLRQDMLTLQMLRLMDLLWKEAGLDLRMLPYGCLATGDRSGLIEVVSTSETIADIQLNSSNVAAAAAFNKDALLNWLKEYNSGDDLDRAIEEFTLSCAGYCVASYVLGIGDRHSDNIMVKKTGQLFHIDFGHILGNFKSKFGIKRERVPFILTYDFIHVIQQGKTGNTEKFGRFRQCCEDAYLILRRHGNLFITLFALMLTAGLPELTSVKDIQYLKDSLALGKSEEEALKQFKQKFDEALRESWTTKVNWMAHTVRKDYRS
Procedure, shortened: (§1)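 Intact PC-3 cells in regular media treated with test compound or solvent for 4 hrs, washed and collected in cold PBS. Aliquoted pellets heated 3 min at 37–69°C (4°C steps), cooled 2 min at room temperature, then iced. Lysed in RIPA by three liquid-nitrogen freeze-thaw cycles; soluble fraction Western blotted. Densities normalized 0–100%, Boltzmann sigmoid fit; ΔTm50 as compound vs solvent shift at 50% band loss.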

Akt [3] = experiment: whole cell CETSA; type: cell-based; settings: whole cell (in vivo), PC-3
Procedure, shortened: as §1

p110β [4] = molecular target: T1, p110β; experiment: cell lysate CETSA; type: binding
Procedure, shortened: (§2)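 Exponentially grown PC-3 cells in RIPA with protease inhibitors were put through three liquid-nitrogen freeze-thaw cycles, then ultracentrifuged 20 min at 4°C. Soluble lysate was incubated with test compound (5 μM) or DMSO for 45 min at room temperature. Aliquots were heated 3 min at 37–69°C in 4°C steps, cooled 3 min, and spun. Supernatant was Western blotted. Bands were normalized to 0–100% and fitted with a Boltzmann sigmoid. ΔTm50 is the compound-minus-solvent temperature at 50% band loss. Three experiments.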

Akt [5] = experiment: cell lysate CETSA; type: binding; settings: cell lysate (in vitro), PC-3, compound 5 μM
Procedure, shortened: as §2

p110α = p110α (Homo sapiens, UniProt P42336); experiment: cell lysate CETSA; type: binding
p110α, sequence (P42336 whole entry): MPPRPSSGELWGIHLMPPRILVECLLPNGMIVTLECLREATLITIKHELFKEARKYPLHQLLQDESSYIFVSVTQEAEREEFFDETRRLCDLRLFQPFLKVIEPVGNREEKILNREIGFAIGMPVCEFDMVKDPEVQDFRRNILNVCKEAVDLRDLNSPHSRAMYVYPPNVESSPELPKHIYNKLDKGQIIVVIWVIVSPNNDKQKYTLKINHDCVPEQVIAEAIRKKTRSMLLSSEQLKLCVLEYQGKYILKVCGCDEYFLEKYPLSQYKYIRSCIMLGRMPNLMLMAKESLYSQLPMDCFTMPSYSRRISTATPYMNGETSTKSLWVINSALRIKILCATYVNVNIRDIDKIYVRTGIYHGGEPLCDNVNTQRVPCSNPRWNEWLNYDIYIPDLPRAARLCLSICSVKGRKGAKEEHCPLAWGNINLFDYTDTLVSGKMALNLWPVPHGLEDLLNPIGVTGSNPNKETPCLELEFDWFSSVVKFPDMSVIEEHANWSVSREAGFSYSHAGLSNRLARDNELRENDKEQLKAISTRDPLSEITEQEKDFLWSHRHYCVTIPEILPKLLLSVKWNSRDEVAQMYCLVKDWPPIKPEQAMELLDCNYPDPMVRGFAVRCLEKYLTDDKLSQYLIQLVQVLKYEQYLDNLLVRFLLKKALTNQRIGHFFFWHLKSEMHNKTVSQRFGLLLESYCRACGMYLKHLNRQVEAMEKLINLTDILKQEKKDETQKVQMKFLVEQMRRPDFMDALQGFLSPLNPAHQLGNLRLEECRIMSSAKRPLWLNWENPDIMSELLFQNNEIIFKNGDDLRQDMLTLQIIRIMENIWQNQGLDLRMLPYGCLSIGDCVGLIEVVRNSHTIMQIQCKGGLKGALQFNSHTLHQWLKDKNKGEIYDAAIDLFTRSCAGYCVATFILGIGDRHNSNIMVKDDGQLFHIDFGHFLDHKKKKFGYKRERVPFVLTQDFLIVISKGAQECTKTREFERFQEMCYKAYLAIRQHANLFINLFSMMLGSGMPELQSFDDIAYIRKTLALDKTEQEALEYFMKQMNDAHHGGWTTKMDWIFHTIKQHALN
Procedure, shortened: as §2

p110γ = p110γ (Homo sapiens, UniProt P48736); experiment: cell lysate CETSA; type: binding
p110γ, sequence (P48736 whole entry): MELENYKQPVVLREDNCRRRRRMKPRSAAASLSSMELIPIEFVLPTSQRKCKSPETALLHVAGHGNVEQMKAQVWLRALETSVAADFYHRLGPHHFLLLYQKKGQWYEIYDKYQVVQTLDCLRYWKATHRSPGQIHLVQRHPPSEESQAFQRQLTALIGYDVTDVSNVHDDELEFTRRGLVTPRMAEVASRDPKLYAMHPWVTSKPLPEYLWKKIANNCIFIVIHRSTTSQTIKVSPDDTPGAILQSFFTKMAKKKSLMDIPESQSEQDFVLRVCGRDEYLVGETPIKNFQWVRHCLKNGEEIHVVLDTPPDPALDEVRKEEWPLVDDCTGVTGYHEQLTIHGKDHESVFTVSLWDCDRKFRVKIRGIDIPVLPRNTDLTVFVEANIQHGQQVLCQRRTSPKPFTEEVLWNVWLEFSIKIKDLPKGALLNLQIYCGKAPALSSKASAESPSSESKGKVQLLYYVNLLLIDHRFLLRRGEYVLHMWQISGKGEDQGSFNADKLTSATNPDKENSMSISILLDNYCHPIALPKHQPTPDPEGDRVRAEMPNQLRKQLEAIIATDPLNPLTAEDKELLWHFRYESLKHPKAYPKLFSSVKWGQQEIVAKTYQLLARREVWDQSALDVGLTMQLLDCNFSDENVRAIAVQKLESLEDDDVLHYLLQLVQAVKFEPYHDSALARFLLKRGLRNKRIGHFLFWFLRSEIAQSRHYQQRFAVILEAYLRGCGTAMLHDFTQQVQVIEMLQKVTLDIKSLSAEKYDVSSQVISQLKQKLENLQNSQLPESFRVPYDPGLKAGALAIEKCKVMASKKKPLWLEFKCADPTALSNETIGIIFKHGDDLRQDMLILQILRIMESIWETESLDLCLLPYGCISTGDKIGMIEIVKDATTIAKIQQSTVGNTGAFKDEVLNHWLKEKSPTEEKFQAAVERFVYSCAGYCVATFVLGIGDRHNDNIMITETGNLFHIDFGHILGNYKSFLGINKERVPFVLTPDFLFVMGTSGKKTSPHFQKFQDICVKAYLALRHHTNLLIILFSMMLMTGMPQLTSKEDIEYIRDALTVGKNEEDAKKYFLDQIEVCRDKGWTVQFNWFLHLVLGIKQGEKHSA
Procedure, shortened: as §2

VPS34 = VPS34 (Homo sapiens, UniProt Q8NEB9); experiment: cell lysate CETSA; type: binding
VPS34, sequence (Q8NEB9 whole entry): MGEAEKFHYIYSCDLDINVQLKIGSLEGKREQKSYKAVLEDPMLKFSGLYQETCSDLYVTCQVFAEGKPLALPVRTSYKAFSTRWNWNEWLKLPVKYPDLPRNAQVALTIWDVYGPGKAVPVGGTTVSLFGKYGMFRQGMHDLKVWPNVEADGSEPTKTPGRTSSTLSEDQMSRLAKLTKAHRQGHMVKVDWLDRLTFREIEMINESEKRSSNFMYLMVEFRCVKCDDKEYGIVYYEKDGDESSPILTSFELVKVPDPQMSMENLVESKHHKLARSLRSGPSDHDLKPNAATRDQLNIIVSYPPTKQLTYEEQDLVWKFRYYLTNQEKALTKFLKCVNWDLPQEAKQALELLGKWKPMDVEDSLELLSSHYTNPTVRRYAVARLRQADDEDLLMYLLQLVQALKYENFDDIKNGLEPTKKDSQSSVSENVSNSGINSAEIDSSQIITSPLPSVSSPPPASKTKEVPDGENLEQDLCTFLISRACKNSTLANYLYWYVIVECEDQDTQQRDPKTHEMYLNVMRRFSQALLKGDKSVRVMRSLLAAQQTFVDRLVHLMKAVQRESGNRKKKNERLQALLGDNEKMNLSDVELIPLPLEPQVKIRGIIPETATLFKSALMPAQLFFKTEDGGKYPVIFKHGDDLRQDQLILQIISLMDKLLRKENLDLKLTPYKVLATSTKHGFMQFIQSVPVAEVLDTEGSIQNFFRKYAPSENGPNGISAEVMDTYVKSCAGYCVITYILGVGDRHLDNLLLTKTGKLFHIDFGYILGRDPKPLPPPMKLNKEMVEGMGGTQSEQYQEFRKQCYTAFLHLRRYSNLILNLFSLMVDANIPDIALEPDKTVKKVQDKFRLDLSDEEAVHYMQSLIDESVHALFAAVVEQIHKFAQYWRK
Procedure, shortened: as §2

aqueous solubility assay = type: physicochemical
22RV1 cells = experiment: WST-8 cell growth inhibition; type: cell-based; settings: read-out: Cell Growth Inhibition EC50 (95% CI)
Procedure, shortened: (§3)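 Cells seeded at 8,000 per well and grown 24 hrs, then exposed to increasing concentrations of test compound or solvent for 3 days. WST-8 reagent added for 2 hrs at 37°C and OD read at 450 nm. Growth inhibition taken as percentage of solvent control OD. EC50 from log concentration vs normalized response fit, variable slope. Three independent experiments.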

Akt pS473 in C4-2B cells = experiment: Western blot of FBS-stimulated Akt pS473; type: cell-based; settings: 5 μM
Procedure, shortened: (§4)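 Cells serum-starved overnight, pretreated with test compound, then given 10% FBS. Lysates made in RIPA buffer with protease inhibitor cocktail, equal protein run on SDS-PAGE and transferred to PVDF. Blocked in 10% nonfat milk 1 hr, primary antibody (Akt pS473) overnight at 4°C, HRP secondary, chemiluminescent detection. Actin used as loading control.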

C4-2B/MDV-R cells [6] = experiment: flow cytometry cell cycle analysis; type: cell-based; settings: 16 h after 10% FBS
Procedure, shortened: (§5)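 Cells serum-starved overnight to synchronise, pretreated 30 min with solvent or test compound, then stimulated with 10% FBS for 16 h. Cells trypsinized, fixed and stained with propidium iodide. Counted on a flow cytometer (FACS) and cell cycle phase distribution calculated. Mean and SEM from at least three repeated experiments.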

C4-2B cells [7] = experiment: flow cytometry cell cycle analysis; type: cell-based; settings: 16 h after 10% FBS
Procedure, shortened: as §5

[8] = test system: cyclin D1, CDK6 and p27^kip1 in C4-2B cells; experiment: Western blot of G1 phase proteins; type: cell-based; settings: 5 μM
Procedure, shortened: (§6)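 After overnight serum starvation, cells received a 30-min pretreatment with solvent or test compound (5 μM), were stimulated with 10% FBS and were harvested at several time points. Lysates (RIPA plus protease inhibitors) were immunoblotted on PVDF for cyclin D1, CDK6 and p27kip1, with chemiluminescent detection and actin as loading control.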

[9] = test system: cyclin D1, CDK6 and p27^kip1 in C4-2B/MDV-R cells; experiment: Western blot of G1 phase proteins; type: cell-based; settings: 5 μM
Procedure, shortened: as §6

PC-3 cells = experiment: WST-8 cell growth inhibition; type: cell-based; settings: read-out: Cell Growth Inhibition EC50 (95% CI)
Procedure, shortened: as §3

C4-2B cells [10] = experiment: WST-8 cell growth inhibition; type: cell-based; settings: read-out: Cell Growth Inhibition EC50 (95% CI)
Procedure, shortened: as §3

C4-2B/MDV-R cells [11] = experiment: WST-8 cell growth inhibition; type: cell-based; settings: read-out: Cell Growth Inhibition EC50 (95% CI)
Procedure, shortened: as §3

[12] = test system: Akt pS473 in C4-2B/MDV-R cells; experiment: Western blot of FBS-stimulated Akt pS473; type: cell-based; settings: 5 μM
Procedure, shortened: as §4

human p110δ/p85α = human p110δ/p85α (Homo sapiens, UniProt O00329); experiment: Kinase-Glo Plus luminescent kinase assay; type: biochemical; settings: read-out: IC50 p110δ; 2 μM ATP, 37°C, 2 h
human p110α/p85α = human p110α/p85α (Homo sapiens, UniProt P42336); experiment: Kinase-Glo Plus luminescent kinase assay; type: biochemical; settings: read-out: IC50 p110α; 2 μM ATP, 37°C, 2 h
human p110α/p85α, sequence (P42336 whole entry): as the sequence (P42336 whole entry) above
human p110α/p85α, sequence (P27986 whole entry partner): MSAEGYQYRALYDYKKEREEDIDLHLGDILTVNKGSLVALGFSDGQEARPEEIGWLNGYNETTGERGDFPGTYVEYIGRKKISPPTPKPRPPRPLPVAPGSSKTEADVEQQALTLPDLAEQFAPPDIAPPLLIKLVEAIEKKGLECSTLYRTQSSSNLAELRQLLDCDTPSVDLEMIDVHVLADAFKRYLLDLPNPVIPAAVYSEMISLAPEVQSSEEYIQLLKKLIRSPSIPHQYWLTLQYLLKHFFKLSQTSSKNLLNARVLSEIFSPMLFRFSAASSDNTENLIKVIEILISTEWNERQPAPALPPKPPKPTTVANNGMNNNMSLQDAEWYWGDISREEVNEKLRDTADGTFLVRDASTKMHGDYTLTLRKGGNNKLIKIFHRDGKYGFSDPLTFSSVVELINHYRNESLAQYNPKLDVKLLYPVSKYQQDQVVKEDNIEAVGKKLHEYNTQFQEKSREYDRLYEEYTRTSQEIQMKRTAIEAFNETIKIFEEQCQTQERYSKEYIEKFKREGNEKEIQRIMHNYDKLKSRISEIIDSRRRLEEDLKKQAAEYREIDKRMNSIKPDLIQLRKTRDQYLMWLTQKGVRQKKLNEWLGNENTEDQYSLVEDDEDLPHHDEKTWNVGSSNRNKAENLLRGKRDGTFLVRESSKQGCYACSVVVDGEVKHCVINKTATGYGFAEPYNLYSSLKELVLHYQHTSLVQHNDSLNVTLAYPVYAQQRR

[13] = cell lysate (in vitro), PC-3, compound 5 μM

In the case of `O=c1[nH]c2ccccc2n1C1CCN(Cc2ccc(-c3nc4cc5[nH]cnc5cc4nc3-c3ccccc3)cc2)CC1` [AKT-i8], the “effect on Akt pS473” value [1] is reported as “retained their full capacity” and the “effect on Akt pS473” value (Akt pS473 in LNCaP cells) is reported as “completely abolished”.
In the case of `CC(CC(C(N)=O)(c1ccccc1)c1ccccc1)N(C)C` (stereo not drawn) [BL139], the “ΔTm50 p110β” value (p110β [2]; 240 min) is reported as 5.78 °C, the “ΔTm50 Akt” value (Akt [3]) is reported as 2.60 °C and the ΔTm at 5 µM (p110β [4]; human, 0.75 h, read-out: ΔTm50 p110β) is reported as 12.4 °C. The “ΔTm50 Akt” value (Akt [5]) was 2.44 °C, the ΔTm at 5 µM (p110α; human, 0.75 h, read-out: ΔTm50 p110α) was 1.51 °C and the ΔTm at 5 µM (p110γ; human, 0.75 h, read-out: ΔTm50 p110γ) was 0.84 °C. For the same compound, the ΔTm at 5 µM (VPS34; human, 0.75 h, read-out: ΔTm50 VPS34) was 0.14 °C and the solubility (aqueous solubility assay; aqueous) was 37400 µg/mL and 99200 µM.
In the case of `Cc1nc(NC(=O)N2CCC[C@H]2C(N)=O)sc1-c1ccnc(C(C)(C)C(F)(F)F)c1` [BYL719], the “effect on Akt pS473” value (Akt pS473 in LNCaP cells) is reported as “partial inhibitory effect”.
In the case of `C[C@@H](Nc1cc(F)cc(F)c1)c1cc(C(=O)N(C)C)cc2c(=O)cc(N3CCOCC3)oc12` [AZD8186], the “effect on Akt pS473” value [1] is reported as “only partially inhibited” and the “effect on Akt pS473” value (Akt pS473 in LNCaP cells) is reported as “completely abolished”.
For `Cc1c(Cn2c(C)nc3c(C(=O)O)cc(N4CCOCC4)cc32)cccc1C(F)(F)F` [GSK2636771], the EC50 (22RV1 cells; Homo sapiens, 22Rv1, 72 h) was 26.1 µM, the “effect on Akt pS473” value [1] was “lost their inhibitory effect” and the “effect on FBS-stimulated Akt pS473 levels” value (Akt pS473 in C4-2B cells) was “abolished”. The “cell cycle distribution (G0/G1 and S-phase)” value (from here on “cell cycle distribution”) (C4-2B/MDV-R cells [6]) was “significantly increased G0/G1 population accompanied with a large reduction of S-phase cells”, the “cell cycle distribution” value (C4-2B cells [7]) was “significantly increased G0/G1 population accompanied with a large reduction of S-phase cells” and the CDK6 protein levels [8] was “no obvious alteration”. For the same compound, the “FBS-induced increase of cyclin D1 protein levels” value [8] was “largely suppressed”, the “p27^kip1 protein levels” value [8] was “largely elevated” and the CDK6 protein levels [9] was “no obvious alteration”. For the same compound, the “FBS-induced increase of cyclin D1 protein levels” value [9] was “largely suppressed”, the EC50 (PC-3 cells; Homo sapiens, PC-3, 72 h) was 14.5 µM and the EC50 (C4-2B cells [10]; 72 h) was 28.9 µM. For the same compound, the EC50 (C4-2B/MDV-R cells [11]; 72 h) was 42.3 µM, the “effect on FBS-stimulated Akt pS473 levels” value [12] was “only partially suppressed” and the “effect on Akt pS473” value (Akt pS473 in LNCaP cells) was “partial inhibitory effect”.
With `CNC(=O)c1ccc(N2C(=S)N(c3ccc(C#N)c(C(F)(F)F)c3)C(=O)C2(C)C)cc1F` [MDV3100] the “effect on FBS-stimulated Akt pS473 levels” value (Akt pS473 in C4-2B cells) was “enhanced”.
In the case of `Cc1cc([C@@H](C)Nc2ccccc2C(=O)O)c2nc(N3CCOCC3)cc(=O)n2c1` [AZD6482], the “effect on Akt pS473” value [1] is reported as “only partially inhibited” and the “effect on Akt pS473” value (Akt pS473 in LNCaP cells) is reported as “completely abolished”.
For `Nc1cc(C(F)(F)F)c(-c2cc(N3CCOCC3)nc(N3CCOCC3)n2)cn1` [BKM120], the “effect on Akt pS473” value [1] was “retained their full capacity” and the “effect on Akt pS473” value (Akt pS473 in LNCaP cells) was “completely abolished”.
For `Cc1cc(C(C)Nc2ccccc2)c2nc(N3CCOCC3)cc(=O)n2c1` (stereo not drawn) [TGX221], the EC50 (22RV1 cells; 22RV1, 3 days) was 17.6 µM, the “effect on Akt pS473” value [1] was “lost their inhibitory effect” and the “ΔTm50 p110β” value (p110β [2]) was 1.72 °C. The “cell cycle distribution” value (C4-2B/MDV-R cells [6]) was “significantly increased G0/G1 population accompanied with a large reduction of S-phase cells”, the “cell cycle distribution” value (C4-2B cells [7]) was “significantly increased G0/G1 population accompanied with a large reduction of S-phase cells” and the “ΔTm50 Akt” value (Akt [3]) was 1.18 °C. The “ΔTm50 p110β” value (p110β [4]; [13]) was 04.02 °C, the “ΔTm50 Akt” value (Akt [5]) was 1.49 °C and the “ΔTm50 p110α” value (p110α; [13]) was 1.57 °C. For the same compound, the IC50 (human p110δ/p85α) was 0.374 µM, the EC50 (PC-3 cells; PC-3, 3 days) was 7.43 µM and the “ΔTm50 p110γ” value (p110γ; [13]) was 0.68 °C. The EC50 (C4-2B cells [10]; C4-2B, 3 days) was 22.6 µM, the EC50 (C4-2B/MDV-R cells [11]; C4-2B/MDV-R, 3 days) was 31.3 µM and the IC50 (human p110α/p85α) was 2.09 µM. For the same compound, the “ΔTm50 VPS34” value (VPS34; [13]) was 0.42 °C, the Aqueous solubility (aqueous solubility assay) was < 1.0 mg/ml and <2.74 mM and the “effect on Akt pS473” value (Akt pS473 in LNCaP cells) was “partial inhibitory effect”.
